# Reference: PubChem BioAssay
# Calls of active or inactive are those of the source.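 How the source made its calls, unless noted: active means viability at or under a set limit in both replicates, limit being median viability minus 3 SD (cut at about 48% in these data, passing the limit was not always enough); inconclusive means at or under the limit in just one replicate; inactive means at or above the limit in both replicates.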
# What was measured:
# [1] = HUVEC growth inhibition – cell-based, human, primary screen (AID 575;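 active means viability at or below 30% in both replicate assays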;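 further: 100% = median of untreated cell wells with 0.1% DMSO on each plate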); details: HUVEC proliferation, CellTiter-Glo luminescence, 72 h; at 10 µM; stronger effect = lower value
# Procedure, shortened: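 material = primary HUVEC, no more than 12 passages | input = 1250 cells per well | controls = vehicle and MePR control wells | measured by = CTG luminescence | times = 72 h compound incubation | format = collagen-coated 384-well format | read-out = % viability vs DMSO wells | doses = single 10 µM dose, 0.1% DMSO, from 5x medium stock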
# [2] = growth inhibitors of H69AR lung tumor, primary screen, human, duplicate replicates (AID 580); details: H69AR lung tumor cells viability, ATP luminescence, 72 h; at 10 µM; stronger effect = lower value;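 further: 100% = mean luminescence of untreated wells and 0% = no signal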
# [3] = reversal of MRP1-mediated doxorubicin resistance, pilot screen, H69AR cells, doxorubicin co-treatment (AID 601;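 active means viability loss from added drug above about 55%, and viability with drug at most 40%, in both replicates, limit read from the data, passing the limit was not always enough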); details: CellTiter-Glo, 72 h, at 10 µM; for differential viability (reversal): stronger effect = higher value
# [4] = 384-well plate pilot, post-Golgi transport modulator project, inhibition of yeast transport mutant growth (AID 636; in the data active means inhibition above about 31%); details: absorbance 615 nm, about 18 h, stronger effect = higher value
# [5] = growth suppression of yeast trafficking mutant, preliminary HTS, modulators of trafficking downstream of Golgi apparatus project, 1536-format plate, OD 615 nm (AID 637; in the data active means inhibition above about 30%); details: yeast transport mutant growth, absorbance 615 nm, 18 h; stronger effect = higher value
# [6] = H69AR cells + 2 uM doxorubicin, measured here: viability with 2 uM doxorubicin, stronger effect = lower value
# [7] = H69AR cells, compound alone cytotoxicity
Compound,viability [1],viability [2],differential viability (reversal) ([3]; H69AR cells + 2 uM doxorubicin),"viability [3, 6] [%]","viability [3, 7] [%]",inhibition [4],inhibition [5]
Cc1cc2c(c(=O)n1CCN(C)C)C(c1ccncc1)C(C#N)=C(N)O2 (configuration not stated),103% (inactive),103% (inactive),0.98% (inactive),102,103,-2.37% (inactive),-6.51% (inactive)
CCSc1ccccc1C(=O)NCc1ccc(S(N)(=O)=O)cc1,99.2% (inactive),93.7% (inactive),6.25% (inactive),87.5,93.7,-5.2% (inactive),-1.27% (inactive)
CCCn1c(SCC(=O)NCc2ccco2)nc2c1c(=O)n(C)c(=O)n2C,87.6% (inactive),94.4% (inactive),15.9% (inactive),78.5,94.4,-7.87% (inactive),2.38% (inactive)
CC(=O)N1CCN(S(=O)(=O)c2ccc(S(=O)(=O)NCC(C)C)cc2)CC1,111% (inactive),88.5% (inactive),2.16% (inactive),86.4,88.5,-5.73% (inactive),0.16% (inactive)
CSc1nc2ccc(S(=O)(=O)N3CCOCC3)cc2s1,101% (inactive),89.9% (inactive),-4.54% (inactive),94.4,89.9,-6.53% (inactive),2.06% (inactive)
CCS(=O)(=O)c1nc2ccccc2n1CC(=O)N1CCOCC1,95.4% (inactive),91% (inactive),3.73% (inactive),87.2,91,-5.32% (inactive),-1.27% (inactive)
O=C(O)c1ccc(-n2nnnc2Oc2ccccc2C(=O)N2CCOCC2)cc1,108% (inactive),102% (inactive),16.1% (inactive),85.7,102,-1.97% (inactive),-2.7% (inactive)
Cc1cc(C)c(OCC(=O)Nc2cccc(O)c2)cc1C,78.2% (inactive),101% (inactive),3.2% (inactive),97.7,101,-5.07% (inactive),3.97% (inactive)
COc1cccc(-c2csc3nc[nH]c(=O)c23)c1,92.6% (inactive),86.7% (inactive),16.7% (inactive),70,86.7,-5.73% (inactive),5.71% (inactive)
COc1ccc(C2(C(=O)Nc3cc(C)on3)CCOCC2)cc1,98% (inactive),88.1% (inactive),1.2% (inactive),86.9,88.1,-5.87% (inactive),10.8% (inactive)
Cc1cccc2cc(CN(Cc3nnnn3Cc3ccco3)C3CCCC3)c3nnnn3c12,86.8% (inactive),85.6% (inactive),,,,68.2% (active),4.44% (inactive)
O=C1C=C(NCc2ccco2)C2(CCCCC2)O1,95.7% (inactive),105% (inactive),22.5% (inactive),82.2,105,-1.95% (inactive),5.08% (inactive)
O=C(Nc1ccc2c(c1)OCO2)c1cccc(Cl)c1,71.4% (inactive),104% (inactive),13.2% (inactive),90.3,104,-3.87% (inactive),16.8% (inactive)
CCOC(=O)Cc1nnc(NC(=O)c2ncn[nH]2)s1,95.4% (inactive),98.8% (inactive),-2.02% (inactive),101,98.8,-2.93% (inactive),-1.27% (inactive)
Cc1cc(C)cc(Nc2ncc3c(n2)CC(c2ccco2)CC3=O)c1 (configuration not stated),86.1% (inactive),88.3% (inactive),1% (inactive),87.3,88.3,-6.67% (inactive),3.17% (inactive)
COc1ccc(C(=O)Cn2nnc(-c3cccs3)n2)cc1,102% (inactive),90.9% (inactive),4.98% (inactive),85.9,90.9,-6.67% (inactive),-3.65% (inactive)
CN(C(=O)c1c(Cl)nc2sccn12)C1CCCCC1,106% (inactive),93.9% (inactive),16.4% (inactive),77.5,93.9,-5.53% (inactive),-5.4% (inactive)
O=C(NCCc1ccccc1)c1cc(-c2ccco2)on1,81.3% (inactive),88.6% (inactive),,,,-4.08% (inactive),7.94% (inactive)
CCOc1ccc(OCC)c(NS(=O)(=O)c2ccc3c(c2)n(C)c(=O)c(=O)n3C)c1,112% (inactive),95.1% (inactive),5.37% (inactive),89.7,95.1,-0.13% (inactive),1.27% (inactive)
